IC50 and inhibition data for ten compounds are collected here from ChEMBL document CHEMBL4145642, “Natural Inhibitors of the RhoA-p115 Complex from the Bark of Meiogyne baillonii” (J Nat Prod, 2018).

Experiment [1] addresses Neuroepithelial cell-transforming gene 1 protein (Homo sapiens, UniProt Q7Z628, F25N). In words: Inhibition of Net1 (149 to 501 residues) (unknown origin) interaction with GDP-loaded His-tagged RhoA F25N mutant (1 to 180 residues) assessed as reduction in BODIPY-GTP-GDP exchange pretreated for 30 mins followed by RhoA addition by fluorescence based spectrophotometric method. Summed up: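 Exchange is started with 0.1 μM GDP-loaded His-RhoA F25N (1−180). Fluorescence (ex 480/em 540 nm) is read every minute, and initial rate is taken over the first 15 min. Controls are run with and without GEF.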

Experiment [2] addresses T1, Rho guanine nucleotide exchange factor 1 (Homo sapiens) (UniProt Q92888).
T1 sequence (whole entry): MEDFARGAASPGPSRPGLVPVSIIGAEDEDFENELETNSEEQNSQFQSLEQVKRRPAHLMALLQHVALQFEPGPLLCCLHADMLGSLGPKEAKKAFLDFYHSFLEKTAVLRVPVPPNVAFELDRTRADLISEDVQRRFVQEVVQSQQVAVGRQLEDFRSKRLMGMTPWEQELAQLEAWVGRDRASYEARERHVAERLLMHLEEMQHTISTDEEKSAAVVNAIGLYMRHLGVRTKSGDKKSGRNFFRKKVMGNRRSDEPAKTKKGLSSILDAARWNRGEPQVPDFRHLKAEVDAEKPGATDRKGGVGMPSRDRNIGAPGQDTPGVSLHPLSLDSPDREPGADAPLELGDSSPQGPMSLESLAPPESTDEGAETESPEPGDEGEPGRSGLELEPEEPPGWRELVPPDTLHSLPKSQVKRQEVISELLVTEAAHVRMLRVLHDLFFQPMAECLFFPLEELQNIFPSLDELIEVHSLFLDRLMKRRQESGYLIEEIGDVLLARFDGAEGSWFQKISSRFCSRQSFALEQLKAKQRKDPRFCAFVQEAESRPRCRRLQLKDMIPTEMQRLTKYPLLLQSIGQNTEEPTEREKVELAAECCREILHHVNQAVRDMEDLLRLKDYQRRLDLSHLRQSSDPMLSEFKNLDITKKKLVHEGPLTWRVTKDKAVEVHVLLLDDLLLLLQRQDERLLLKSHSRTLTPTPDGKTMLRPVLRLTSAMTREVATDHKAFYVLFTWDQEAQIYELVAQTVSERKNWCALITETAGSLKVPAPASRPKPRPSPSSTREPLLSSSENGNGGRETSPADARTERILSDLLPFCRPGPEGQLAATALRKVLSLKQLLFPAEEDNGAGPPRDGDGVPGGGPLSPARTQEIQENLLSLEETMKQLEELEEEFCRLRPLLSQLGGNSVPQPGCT
In words: Inhibition of p115 DHPH22 domain (395 to 766 residues) (unknown origin) interaction with GDP-loaded His-tagged RhoA F25N mutant (1 to 180 residues) assessed as reduction in BODIPY-GTP-GDP exchange at 200 uM pretreated for 30 mins followed by RhoA addition by fluorescence based spectrophotometric method relative to control.

The target in experiment [3] is T2, Neuroepithelial cell-transforming gene 1 protein (Homo sapiens) (UniProt Q7Z628).
T2 sequence (whole entry): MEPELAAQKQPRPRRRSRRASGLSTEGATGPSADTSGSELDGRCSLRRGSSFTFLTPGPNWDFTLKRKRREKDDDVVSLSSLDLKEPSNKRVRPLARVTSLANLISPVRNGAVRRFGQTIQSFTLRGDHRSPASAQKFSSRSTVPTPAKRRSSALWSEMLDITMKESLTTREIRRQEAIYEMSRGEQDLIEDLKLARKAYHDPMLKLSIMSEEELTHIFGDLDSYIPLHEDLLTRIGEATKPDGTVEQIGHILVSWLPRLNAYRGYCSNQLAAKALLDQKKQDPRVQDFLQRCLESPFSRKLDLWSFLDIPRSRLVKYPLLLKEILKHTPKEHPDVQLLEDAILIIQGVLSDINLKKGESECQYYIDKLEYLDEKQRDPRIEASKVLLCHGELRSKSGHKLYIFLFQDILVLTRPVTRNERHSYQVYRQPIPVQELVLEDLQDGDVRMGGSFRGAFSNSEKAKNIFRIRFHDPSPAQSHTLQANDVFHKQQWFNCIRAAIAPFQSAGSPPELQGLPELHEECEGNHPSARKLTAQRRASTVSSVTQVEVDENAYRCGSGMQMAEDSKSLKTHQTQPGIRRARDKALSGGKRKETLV
The experiment can be described thus: Inhibition of Net1 (149 to 501 residues) (unknown origin) interaction with GDP-loaded His-tagged RhoA F25N mutant (1 to 180 residues) assessed as reduction in BODIPY-GTP-GDP exchange at 200 uM pretreated for 30 mins followed by RhoA addition by fluorescence based spectrophotometric method relative to control.

The target in experiment [4] is Rho guanine nucleotide exchange factor 1 (Homo sapiens, UniProt Q92888, F25N). The experiment can be described thus: Inhibition of p115 DHPH22 domain (395 to 766 residues) (unknown origin) interaction with GDP-loaded His-tagged RhoA F25N mutant (1 to 180 residues) assessed as reduction in BODIPY-GTP-GDP exchange pretreated for 30 mins followed by RhoA addition by fluorescence based spectrophotometric method.

Take `CN1CCc2cc3c(c4c2c1cc1ccccc14)OCO3` [DEHYDROROEMERINE]: the IC50 in experiment [1] amounted to 120 µM. In addition, the inhibition in experiment [2] is 21%; in experiment [3], 83%.

As for `COc1cc(C)c2c(c1C=O)Oc1c(c(C)c(O)c3c1C(O)OC3=O)OC2=O` (stereo unspecified) [STICTIC ACID], the inhibition in experiment [2] amounted to 50.5%. For the same compound, the concentration for half-maximal inhibition (IC50) in experiment [4] worked out at 187 µM.

In the case of `COc1c(O)cc2c3c(cc4ccccc4c13)NC(=O)C2=O`, the values for the inhibition in experiment [2] and in experiment [3] were 0% and 4%, respectively.

As to `COc1cc(C)c2c(c1)Oc1c(cc(OC)cc1C(=O)O)OC2=O`, the results for the inhibition in experiment [2] and in experiment [3] were 1% and 5%, respectively.

Turning to `C=CCC/C=C/C#CC#CCCCCCCCC(=O)O`, in experiment [2], the inhibition worked out at 0%.

`C=CCC/C=C/C#CC#CCCCCCCCC[C@H]1C(=O)O[C@H](C)[C@@H]1OC(C)=O`: the inhibition in experiment [2] is 0%.

On to `C=CCC/C=C/C#CC#CCCCCCC[C@H]1C(=O)O[C@H](C)[C@@H]1OC(C)=O`, for which, in experiment [2], the inhibition amounted to 10%.

In the case of `COc1c(O)cc2c3c(cc4c(O)cccc4c13)NC2=O`, the inhibition in experiment [2] is 0%; in experiment [3], 5%.

Turning to `C=CCC/C=C\C#CC#CCCCCCC[C@H]1C(=O)O[C@H](C)[C@@H]1OC(C)=O`, the inhibition in experiment [2] turned out to be 0%.

On to `C=CCC/C=C\C#CC#CCCCCCCC1=C[C@@H](C)OC1=O`, for which the inhibition in experiment [2] was 0%.
